{"data": "Assay results pooled from the literature", "target": "MAP/microtubule affinity-regulating kinase 3 (MARK3, Homo sapiens, UniProt P27448)", "effect on": "enzyme activity", "mode": "inhibitor", "note": "Protocols differ between the studies behind these lines."}
{"SMILES": "NS(=O)(=O)c1ccc(CNc2ccnc(Nc3cccc(NC(=O)N4CCCC4)c3)n2)cc1", "assay": "radiometric", "conditions": "1 µM", "remaining activity [%]": 115}
{"SMILES": "COc1cc(Cl)c(C(=O)N[C@@H](CN[C@H]2CC[C@@H](N)CC2)Cc2ccc(C#N)cc2)cc1-c1ccc(CN[C@H](C)c2ccc(C)cc2)o1", "conditions": "1 µM", "remaining activity [%]": 98}
{"SMILES": "Nc1nc(NC2CCCCC2)sc1C(=O)c1ccccc1", "conditions": "10 µM", "remaining activity [%]": 100}
{"SMILES": "NS(=O)(=O)c1ccc(CNc2nc(Nc3cccc(CN4CCOCC4)c3)ncc2Br)cc1", "assay": "radiometric", "conditions": "1 µM", "remaining activity [%]": 68}
{"SMILES": "CC(C)(C)c1nc2c(s1)c1nc(N)ncc1c1ccc(NS(=O)(=O)c3c(F)cccc3F)c(F)c12", "assay": "radiometric", "conditions": "1 µM", "remaining activity [%]": 99}
{"SMILES": "O=C(Nc1cnn(-c2csc(C(=O)NC3COC3)c2)c1)Nc1c(F)cccc1Cl", "conditions": "5 µM", "remaining activity [%]": 99.3}
{"SMILES": "CC(C)(O)[C@H]1CC[C@H](Nc2ccc3ncc(-c4cccc(C(F)(F)F)c4)n3n2)CC1", "conditions": "1 µM", "remaining activity [%]": 101}
{"SMILES": "Cc1sc(C(=O)NC2COC2)cc1-n1cc(NC(=O)Nc2c(F)cccc2Cl)cn1", "conditions": "10 µM", "remaining activity [%]": 102}
{"SMILES": "NS(=O)(=O)c1ccc(CNc2nc(Nc3cccc(NC(=O)N4CCCC4)c3)ncc2C2CC2)cc1", "assay": "radiometric", "conditions": "1 µM", "remaining activity [%]": 112}
{"SMILES": "CC(C)(C)c1nc(-c2cccc(NS(=O)(=O)c3c(F)cccc3F)c2F)c(-c2ccnc(N)n2)s1", "assay": "radiometric", "conditions": "1 µM", "remaining activity [%]": 96}
{"SMILES": "Brc1cnc(Nc2cccc(CN3CCOCC3)c2)nc1NCCc1c[nH]cn1", "assay": "radiometric", "conditions": "1 µM", "remaining activity [%]": 16}
{"SMILES": "Cn1c(=O)n(-c2ccc(C(C)(C)C#N)cc2)c2c3cc(-c4cnc5ccccc5c4)ccc3ncc21", "conditions": "10 µM", "remaining activity [%]": 100}
{"SMILES": "CC(C)(C)C(=O)c1sc(NC2CCCCC2)nc1N", "conditions": "10 µM", "remaining activity [%]": 112}
{"SMILES": "COc1cc(Nc2cnc(C#N)c(O[C@H](C)CN(C)C)n2)ncc1-c1cnn(C)c1", "assay": "radiometric", "conditions": "1 µM", "remaining activity [%]": 98}
{"SMILES": "Cc1nn(CC(F)(F)F)cc1Nc1ncc(Br)c(NCc2ccc(S(N)(=O)=O)cc2)n1", "assay": "radiometric", "conditions": "1 µM", "remaining activity [%]": 105}
{"SMILES": "FC(F)c1nc2ccccc2n1-c1nc(N2CCOCC2)nc(N2CCOCC2)n1", "conditions": "10 µM", "remaining activity [%]": 94}
{"SMILES": "Cc1ccc(C(=O)Nc2ccc(CN3CCN(C)CC3)c(C(F)(F)F)c2)cc1C#Cc1cnc2cccnn12", "conditions": "23.5 nM", "remaining activity [%]": 83}
